This is an account of results in publication PMC2875079 (Journal of medicinal chemistry, 2010).

Data set [1] concerns the target diacylglycerol kinase type γ (Homo sapiens, UniProt P49619). The data set is described as follows: Specificity test at recombinant diacylglycerol kinase type γ. The data set is classed as biochemical. As to conditions: at concentrations up to 100 μM.
For data set [2], the target named is T1, diacylglycerol kinase type δ1 (Homo sapiens, UniProt Q16760).
T1 sequence (Q16760 1-1170 isoform Q16760-2): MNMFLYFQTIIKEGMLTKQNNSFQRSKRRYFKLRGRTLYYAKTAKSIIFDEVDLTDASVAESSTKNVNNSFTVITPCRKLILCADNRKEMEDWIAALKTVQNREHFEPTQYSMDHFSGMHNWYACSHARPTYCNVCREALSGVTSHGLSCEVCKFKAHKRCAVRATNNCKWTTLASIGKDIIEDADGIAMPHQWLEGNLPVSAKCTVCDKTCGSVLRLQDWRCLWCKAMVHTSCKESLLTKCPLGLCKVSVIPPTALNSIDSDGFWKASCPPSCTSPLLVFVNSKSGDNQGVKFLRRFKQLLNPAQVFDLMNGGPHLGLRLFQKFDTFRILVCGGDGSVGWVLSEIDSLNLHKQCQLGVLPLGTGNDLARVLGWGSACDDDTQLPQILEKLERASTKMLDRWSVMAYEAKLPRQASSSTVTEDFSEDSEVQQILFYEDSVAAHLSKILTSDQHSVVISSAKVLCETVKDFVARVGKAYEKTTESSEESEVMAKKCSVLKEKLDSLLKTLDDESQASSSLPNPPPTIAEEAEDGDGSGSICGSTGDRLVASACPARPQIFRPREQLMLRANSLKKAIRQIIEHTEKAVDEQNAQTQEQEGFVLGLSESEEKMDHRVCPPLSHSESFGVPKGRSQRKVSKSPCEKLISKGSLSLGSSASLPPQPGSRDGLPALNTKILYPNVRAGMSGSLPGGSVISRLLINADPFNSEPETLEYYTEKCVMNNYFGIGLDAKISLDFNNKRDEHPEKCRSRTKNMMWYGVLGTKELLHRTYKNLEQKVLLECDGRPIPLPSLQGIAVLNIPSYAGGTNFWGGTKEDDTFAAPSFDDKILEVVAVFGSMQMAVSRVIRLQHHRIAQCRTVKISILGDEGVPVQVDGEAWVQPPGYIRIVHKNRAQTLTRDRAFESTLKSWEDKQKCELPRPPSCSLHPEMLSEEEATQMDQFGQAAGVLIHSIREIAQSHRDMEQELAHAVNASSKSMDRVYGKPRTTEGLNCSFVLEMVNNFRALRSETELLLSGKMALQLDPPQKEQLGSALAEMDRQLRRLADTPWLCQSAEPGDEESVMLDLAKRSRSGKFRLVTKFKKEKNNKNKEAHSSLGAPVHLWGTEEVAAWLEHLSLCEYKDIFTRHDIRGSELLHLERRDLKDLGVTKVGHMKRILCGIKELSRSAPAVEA
Put plainly: Specificity test at recombinant diacylglycerol kinase type δ1. The data set is classed as biochemical. As to conditions: at concentrations up to 100 μM.

In data set [3] the target is diacylglycerol kinase type ζ (Homo sapiens, UniProt Q13574). Put plainly: Specificity test at recombinant diacylglycerol kinase type ζ. The data set is classed as biochemical. The conditions noted are these: at concentrations up to 100 μM.
Sequence of diacylglycerol kinase type ζ (Q13574 whole entry): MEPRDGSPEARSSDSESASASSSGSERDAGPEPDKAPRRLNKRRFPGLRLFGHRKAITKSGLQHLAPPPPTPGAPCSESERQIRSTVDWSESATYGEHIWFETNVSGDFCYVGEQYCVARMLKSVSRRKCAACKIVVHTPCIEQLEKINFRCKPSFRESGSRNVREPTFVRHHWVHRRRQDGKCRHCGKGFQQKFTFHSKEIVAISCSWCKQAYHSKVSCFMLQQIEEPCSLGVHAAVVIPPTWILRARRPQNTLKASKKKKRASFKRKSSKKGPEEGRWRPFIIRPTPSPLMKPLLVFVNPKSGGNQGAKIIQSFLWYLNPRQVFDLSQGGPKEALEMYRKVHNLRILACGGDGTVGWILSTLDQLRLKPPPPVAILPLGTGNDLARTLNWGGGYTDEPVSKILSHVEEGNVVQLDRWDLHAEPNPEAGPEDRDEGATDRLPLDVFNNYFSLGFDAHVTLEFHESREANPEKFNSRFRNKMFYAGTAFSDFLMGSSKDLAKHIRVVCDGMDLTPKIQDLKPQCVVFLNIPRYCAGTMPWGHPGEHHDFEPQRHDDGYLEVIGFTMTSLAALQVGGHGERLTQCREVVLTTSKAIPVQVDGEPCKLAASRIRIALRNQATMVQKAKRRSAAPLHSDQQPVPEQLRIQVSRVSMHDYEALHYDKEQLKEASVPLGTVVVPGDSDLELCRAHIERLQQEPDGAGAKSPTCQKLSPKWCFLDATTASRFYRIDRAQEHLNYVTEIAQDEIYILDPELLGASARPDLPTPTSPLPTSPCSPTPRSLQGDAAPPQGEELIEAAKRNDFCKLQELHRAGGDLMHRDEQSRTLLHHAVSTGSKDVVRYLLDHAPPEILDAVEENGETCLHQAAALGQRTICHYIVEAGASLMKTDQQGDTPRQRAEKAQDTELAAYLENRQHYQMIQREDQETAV
In the next data set the target is T2, mouse SphK2 (Mus musculus, UniProt Q9JIA7).
T2 sequence (Q9JIA7 1-617): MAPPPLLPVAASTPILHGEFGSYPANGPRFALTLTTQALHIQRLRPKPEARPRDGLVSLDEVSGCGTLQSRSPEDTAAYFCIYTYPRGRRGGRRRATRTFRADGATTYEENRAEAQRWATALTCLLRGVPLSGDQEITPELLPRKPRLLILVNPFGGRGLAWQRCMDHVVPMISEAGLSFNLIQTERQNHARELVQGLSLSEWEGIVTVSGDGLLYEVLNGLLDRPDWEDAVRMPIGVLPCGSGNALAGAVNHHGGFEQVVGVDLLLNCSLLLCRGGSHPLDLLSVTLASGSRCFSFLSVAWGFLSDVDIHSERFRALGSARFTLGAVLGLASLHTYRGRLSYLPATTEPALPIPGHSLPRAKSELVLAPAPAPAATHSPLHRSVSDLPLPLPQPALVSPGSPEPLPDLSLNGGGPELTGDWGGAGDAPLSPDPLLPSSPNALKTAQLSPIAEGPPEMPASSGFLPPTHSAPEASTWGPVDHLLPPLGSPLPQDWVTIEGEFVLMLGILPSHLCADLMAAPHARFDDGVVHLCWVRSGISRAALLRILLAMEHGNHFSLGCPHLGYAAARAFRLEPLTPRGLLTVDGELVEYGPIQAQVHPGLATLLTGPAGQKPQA
Put plainly: Sphingosine kinase assay, recombinant SphK2. In kind it is biochemical. The conditions noted are these: for Inhibition of SphK2: at concentrations up to 100 μM.

Another data set has as its target PKCα (Homo sapiens, UniProt P17252). The data set is described as follows: Specificity test at PKCα. The data set is classed as biochemical. As to conditions: at concentrations up to 10 μM.
For data set [4], the system named is vascular smooth muscle cells. The data set is described as follows: Intracellular S1P concentration by LC/MS in serum-stimulated smooth muscle cells. The data set is classed as cell-based, rat. The conditions noted are these: pre-treated 30 min, then 10% serum; Figure 3C. In a few lines: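 Rat aortic smooth muscle cells were pre-treated with test compound for 30 min, then given 10% FBS for 12 h. Cells were washed in PBS and scraped into ice-cold MeOH, then extracted with CHCl3/0.1 M HCl containing 50 pmol C17 S1P internal standard. The organic phase was acetylated (acetic anhydride/pyridine). Analysis used C8 LC with […] ESI-MS/MS (BisAcS1P 462/402), quantified against calibration curves. N=2 biological replicates; mean ± st dev.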

The test system of data set [5] is vascular smooth muscle cells. Put plainly: Cell viability / cytotoxic response, Promega MultiTox-Fluor Assay. The data set is classed as cell-based. As to conditions: 0.001 μM – 100 μM, Figure 3F. Put shortly:
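Rat aortic vascular smooth muscle cells, cultured in vitro. Test compound applied at 0.001–100 μM, with 20 μM cyclosporine A as comparator. Cytotoxicity read with the MultiTox-Fluor fluorescence kit. N=3 biological replicates; mean ± st dev; P < 0.05 marked.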

For data set [6], the system named is vascular smooth muscle cells. Put plainly: Cytotoxicity on visual microscopic inspection. In kind it is cell-based. As to conditions: 10% FBS + compound (10 μM), light microscopy; Figure 3E. In a few lines: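 Rat aortic vascular smooth muscle cells were imaged by light microscopy at 20× magnification. Conditions were untreated control, 10% FBS, and 10% FBS plus test compound at 10 μM. Cytotoxicity was judged by visual inspection.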

The target in another data set is Human SphK1 (Homo sapiens, UniProt Q9NYA1). The data set is described as follows: Sphingosine kinase assay, recombinant SphK1. The conditions noted are these: for Inhibition of SphK1: at concentrations up to 100 μM. The data set is classed as biochemical.
Data set [7] relates to vascular smooth muscle cells. Put plainly: Smooth muscle cell proliferation, BrdU incorporation. The conditions noted are these: pre-treated 30 min, 10% serum 24 hours, Figure 3D. In kind it is cell-based, rat. In a few lines: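 Rat aortic vascular smooth muscle cells were pre-treated 30 min with a dose range of test compound, then stimulated with 10% FBS for 24 h. Proliferation was read as BrdU (10 μM) incorporation by immunoassay. N=6 biological replicates; mean ± st dev; P < 0.05 marked.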
Background: Dividing cells build labelled thymidine or BrdU into new DNA.

For a further data set, the system named is SphK1. The conditions noted are these: read-out: KM of SphK1 for sphingosine; cited from earlier work.
The next data set deals with SphK2. As to conditions: read-out: KM of SphK2 for sphingosine; cited from earlier work.
A further data set concerns SphKs. As to conditions: cited from earlier work.
For data set [8] the following is noted: in water and DMSO; cited from earlier work.
Substrate in data set [9]: CCCCCCCCCCCCC/C=C/[C@@H](O)[C@@H](N)CO
The data set is described as follows: Sphingosine kinase assay, recombinant SphK2. The conditions noted are these: other: substrate D-erythro-sphingosine, absence of inhibitor. The data set is classed as biochemical, mouse.

Substrate in data set [10]: CCCCCCCCCCCCC/C=C/[C@@H](O)[C@@H](N)CO
Put plainly: Sphingosine kinase assay, recombinant SphK1. As to conditions: other: substrate D-erythro-sphingosine, absence of inhibitor. In kind it is biochemical, human.

Sequence of diacylglycerol kinase type γ (P49619 whole entry): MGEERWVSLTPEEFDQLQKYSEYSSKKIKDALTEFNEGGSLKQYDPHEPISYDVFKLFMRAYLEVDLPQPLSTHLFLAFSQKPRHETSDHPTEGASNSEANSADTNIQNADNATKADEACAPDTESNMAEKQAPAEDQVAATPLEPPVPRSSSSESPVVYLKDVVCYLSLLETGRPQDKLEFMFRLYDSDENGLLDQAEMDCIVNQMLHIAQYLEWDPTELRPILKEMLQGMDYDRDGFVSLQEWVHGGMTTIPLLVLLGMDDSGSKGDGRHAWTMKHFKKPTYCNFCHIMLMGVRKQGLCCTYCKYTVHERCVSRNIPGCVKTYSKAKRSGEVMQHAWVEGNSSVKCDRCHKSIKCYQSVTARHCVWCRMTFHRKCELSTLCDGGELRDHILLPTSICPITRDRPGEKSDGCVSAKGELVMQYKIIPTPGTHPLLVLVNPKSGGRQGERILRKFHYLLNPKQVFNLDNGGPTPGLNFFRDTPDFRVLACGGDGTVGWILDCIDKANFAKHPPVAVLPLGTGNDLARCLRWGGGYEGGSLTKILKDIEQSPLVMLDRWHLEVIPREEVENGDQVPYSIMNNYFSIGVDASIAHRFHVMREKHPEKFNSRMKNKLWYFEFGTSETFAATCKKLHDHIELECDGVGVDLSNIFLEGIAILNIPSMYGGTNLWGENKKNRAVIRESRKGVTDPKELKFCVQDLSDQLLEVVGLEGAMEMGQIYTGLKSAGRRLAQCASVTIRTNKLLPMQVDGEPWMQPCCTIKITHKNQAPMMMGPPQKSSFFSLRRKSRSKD

As usually defined, the Ki is a dissociation constant, usually derived from enzyme kinetics or from competition with a known ligand. With `CCCCCCCCCCCCc1ccc(NC(=O)C2(C(=N)N)CC2)cc1.Cl` [compound 28, 1-carbamimidoyl-N-(4-dodecylphenyl)cyclopropanecarboxamide hydrochloride], in data set [1], the “Inhibition of diacylglycerol kinase type γ” value is reported as “no inhibition”. For the same molecule, in data set [2], the “Inhibition of diacylglycerol kinase type δ1” value is “no inhibition”. Also, in [3], the “Inhibition of diacylglycerol kinase type ζ” value is on record as “no inhibition”. For the same molecule, the Ki at mouse SphK2 is 6 µM. Moreover, the “Inhibition of PKCα” value on PKCα is on record as “no inhibition”.

Take `CCCCCCCCc1ccc(C(=O)N[C@@H](C)C(=N)N)cc1.Cl` [compound 9, (S)-N-(1-amino-1-iminopropan-2-yl)-4-octylbenzamide hydrochloride]: the “Serum-induced changes in S1P intracellular concentration” value in data set [4] was “blocked”. For the same molecule, the “Cytotoxicity/death in cell viability assay” value in data set [5] was “did not induce cytotoxicity/death”. In addition, the “Cytotoxicity on visual microscopic inspection” value in data set [6] is listed as “not cytotoxic”. Further, the results for the Ki at mouse SphK2 and on Human SphK1 were 20 µM and 55 µM, respectively. For the same molecule, the “Blocked serum-induced smooth muscle cell proliferation” value in [7] was “blocked”.

Broadly, the Km is the concentration of substrate that gives half-maximal velocity. As to `CCCCCCCCCCCCC/C=C/[C@@H](O)[C@@H](N)CO` [Sphingosine, D-erythro-sphingosine], the Km is around 10 µM in the data set on SphK1 and around 5 µM with SphK2.

In the case of `CCCCCCCCCCCCC/C=C/[C@@H](O)[C@H](N)CO` [D-(+)-threo-sphingosine], the “Inhibition of the SphKs” value with SphKs was “weak inhibitor”.

Consider `Cn1cc(NC(=O)c2cc(NC(=O)c3cc(NC=O)cn3C)cn2C)cc1C(=O)NCCC(=N)N` [Distamycin A], for which, in [8], the pKa is on record as 11.6.

With `CCCCCCCCc1ccc(C(=O)N[C@@H](C)C(N)=O)cc1` [compound 13, (S)-N-(1-amino-1-oxopropan-2-yl)-4-octylbenzamide], the “Inhibition of SphK2” value at mouse SphK2 is given as “no inhibition”. For the same molecule, on Human SphK1, the “Inhibition of SphK1” value was “no inhibition”.

For `CCCCCCCCCCCCc1ccc(C(=O)NC2(C(=N)N)CC2)cc1.Cl` [compound 23, N-(1-carbamimidoylcyclopropyl)-4-dodecylbenzamide hydrochloride], in [1], the “Inhibition of diacylglycerol kinase type γ” value was “no inhibition”. Also, the “Inhibition of diacylglycerol kinase type δ1” value in [2] is “no inhibition”. Also, in data set [3], the “Inhibition of diacylglycerol kinase type ζ” value is recorded as “no inhibition”. Further, the “Inhibition of PKCα” value at PKCα is “no inhibition”.

In the case of `CCCCCCCCc1ccc(C(=O)N[C@@H](C)C(=O)O)cc1` [compound 12, (S)-2-(4-octylbenzamido)propanoic acid], the “Inhibition of SphK2” value at mouse SphK2 is “no inhibition”. The “Inhibition of SphK1” value on Human SphK1 is on record as “no inhibition”.

B1: mouse SphK2 (Mus musculus) (protein)
chain: T2 sequence (Q9JIA7 1-617)
For the molecule B1, the Km in data set [9] was 5 µM.

B2: Human SphK1 (Homo sapiens) (protein)
chain: MDPAGGPRGVLPRPCRVLVLLNPRGGKGKALQLFRSHVQPLLAEAEISFTLMLTERRNHARELVRSEELGRWDALVVMSGDGLMHEVVNGLMERPDWETAIQKPLCSLPAGSGNALAASLNHYAGYEQVTNEDLLTNCTLLLCRRLLSPMNLLSLHTASGLRLFSVLSLAWGFIADVDLESEKYRRLGEMRFTLGTFLRLAALRTYRGRLAYLPVGRVGSKTPASPVVVQQGPVDAHLVPLEEPVPSHWTVVPDEDFVLVLALLHSHLGSEMFAAPMGRCAAGVMHLFYVRAGVSRAMLLRLFLAMEKGRHMEYECPYLVYVPVVAFRLEPKDGKGVFAVDGELMVSEAVQGQVHPNYFWMVSGCVEPPPSWKPQQMPPPEEPL
Consider B2, for which, in [10], the Km amounted to 10 µM.
